The source made the active and inactive calls. No cut-off for these calls is given here.
Legend:
Hepatitis C virus [1] = experiment: Antiviral activity against HCV infected in human Ava5 cells assessed as reduction in HCV RNA level after 3 days by qRT-PCR analysis; type: functional, organism-based, Hepacivirus hominis; conditions: for EC50: Ava5, 72 h
Method in brief: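 Ava5 cells (Huh7 harbouring HCV subgenomic replicon) exposed to compounds at 0.5–150 µM for 3 days. Total cellular RNA quantified by RT-qPCR with HCV-specific primers, normalised to GAPDH mRNA. EC50 is the concentration lowering HCV RNA by 50% versus 0.1% DMSO mock, from non-linear regression. Means of triplicate experiments.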

[2] = Selectivity index, ratio of CC50 for human Ava5 cells to IC50 for HCV replication; type: functional
Method in brief: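 CC50 from MTS viability in Ava5 cells, run in parallel with replicon treatment (0.5–150 µM, 3 days, versus 0.1% DMSO mock). EC50 is 50% reduction in HCV RNA by RT-qPCR. Index calculated as CC50/EC50.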

Hepatitis C virus [3] = experiment: Antiviral activity against HCV infected in human Ava5 cells assessed as reduction in HCV RNA level at 15 uM after 3 days by qRT-PCR analysis relative to control; type: functional, Hepacivirus hominis; parameters: scale not given: the % may be the effect or the level left
Method in brief: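 HCV replicon Ava5 cells treated 3 days at 2.5–15 µM. HCV RNA measured by RT-qPCR, normalised to GAPDH mRNA, relative to 0.1% DMSO mock. Triplicate experiments, mean ± SD.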

[4] = system: Internal ribosome entry site (IRES); experiment: Inhibition of HCV IRES-mediated translation by secretory alkaline phosphatase reporter gene assay; type: nucleic-acid assay; conditions: Hepacivirus hominis
Hepacivirus hominis = experiment: Inhibition of HCV NS5B polymerase activity by luciferase reporter gene assay
Hepatitis C virus [5] = experiment: Antiviral activity against HCV infected in human Ava5 cells assessed as inhibition of NS5B protein expression after 4 days by Western blot analysis; type: functional, organism-based; conditions: Hepacivirus hominis
Method in brief: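 Ava5 cells (Huh7 carrying HCV subgenomic replicon) incubated 4 days with compound at 2.5–15 µM; 0.1% DMSO as mock. Cell lysates analysed by western blot with anti-NS5B antibody, GAPDH as loading control.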

Huh-7 = experiment: Inhibition of HCV NS3/4A protease expressed in human Huh7 cells coexpressing EGFP at 15 uM after 3 days by secretory alkaline phosphatase reporter gene assay; type: cell-based; conditions: Hepacivirus hominis
Method in brief: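 Huh-7 cells transfected 6 h with 0.5 µg pEG(Δ4AB)SEAP-NS3/4A reporter plasmid, then treated with compound at 5, 10, 12.5 and 15 µM. Controls: 10 nM BILN 2061 (positive) and 0.1% DMSO (mock). SEAP activity in culture medium read after 3 days, expressed as % reduction versus mock. Triplicates, mean ± SD.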

| SMILES | EC50 (Hepatitis C virus [1]) [µM] | Ratio CC50/EC50 [2] | further results |
| --- | --- | --- | --- |
| COc1ccc(Nc2ccc3ccccc3n2)cc1 | 43 | 1 | – |
| Clc1ccc(Nc2ccc3ccccc3n2)cc1 | 53 | 1.1 | – |
| Brc1ccccc1Nc1ccc2ccccc2n1 | 60 | 1 | – |
| CCOC(=O)c1ccc(Nc2ccc3ccccc3n2)cc1 | 50 | 2.9 | – |
| Cc1cccc(C)c1Nc1ccc2ccccc2n1 | 40 | 1 | – |
| Cc1ccc(Nc2ccc3ccccc3n2)cc1 | 43 | 1 | – |
| Clc1cc(Br)ccc1Nc1ccc2ccccc2n1 | 45 | 1 | – |
| Cc1ccc(Nc2ccc3ccccc3n2)c(C)c1 | 35 | 1 | – |

Now those with a lower EC50 (Hepatitis C virus [1]), led by results:

| EC50 (Hepatitis C virus [1]) [µM] | SMILES | Ratio CC50/EC50 [2] | further results |
| --- | --- | --- | --- |
| 33 | COc1cc(Nc2ccc3ccccc3n2)cc(OC)c1 | 1 | – |
| 31 | Cc1cc(C)cc(Nc2ccc3ccccc3n2)c1 | 1 | – |
| 25 | COc1cc(Nc2ccc3ccccc3n2)cc(OC)c1OC | 3 | – |
| 23 | c1ccc(Nc2ccc3ccccc3n2)cc1 | 1.96 | – |
| 21.7 | O=[N+]([O-])c1cc(Nc2ccc3ccccc3n2)ccc1O | 3.8 | – |
| 20 | O=[N+]([O-])c1ccc(Nc2ccc3ccccc3n2)cc1 | 2.4 | – |
| 15.1 | c1ccc(COc2cccc(Nc3ccc4ccccc4n3)c2)cc1 | 3.1 | – |
| 14.3 | N#Cc1ccc(Nc2ccc3ccccc3n2)cc1 | 3.5 | – |
| 12.5 | Cc1cc(Cl)ccc1Nc1ccc2ccccc2n1 | 3.4 | – |
| 7 | O=[N+]([O-])c1cccc(Nc2ccc3ccccc3n2)c1 | 10 | Activity (Hepatitis C virus [1]; Hepacivirus hominis): Dose-dependent effect; Activity (Hepatitis C virus [3]): 80%; inhibition [4]: inactive; inhibition (Hepacivirus hominis): inactive; inhibition (Hepatitis C virus [5]): Dose-dependent effect; inhibition (Huh-7): 40% |

Reference: ChEMBL document CHEMBL1938316, “Synthesis and anti-HCV activity evaluation of anilinoquinoline derivatives” (Bioorg Med Chem Lett, 2012)
